Source: ChEMBL document CHEMBL4513216, “Probing the Open Global Health Chemical Diversity Library for Multistage-Active Starting Points for Next-Generation Antimalarials” (ACS Infect Dis, 2020)

Assay: Toxicity liver stage against HepG2, at 10uM
Format: cell-based
Set-up: test concentration 10 uM, cell line HepG2-A16-CD81EGFP
Details: human, HepG2-A16-CD81EGFP cells; read-out: INHIBITION
Method in brief: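 Uninfected HepG2-A16-CD81EGFP cells, 3 × 10^3 per well, 1536-well, plated on prespotted compound at 10 μM final, parasite-free screening media added to match infected plates; puromycin 10 μM positive, DMSO 0.5% negative; run in parallel with 48 h PbLuc assay at 37 °C, 5% CO2; viability by CellTiter-Glo luminescence, normalized to controls.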

| SMILES | cytotoxicity at 10 µM [%] |
| --- | --- |
| Cc1ccccc1C(=O)NC(C)CN1CCOC1=O (stereo not given) | 4.33 |
| CN(C)CCCNCC1CCOC(C)(C)C1 (stereo not given) | -8.02 |
| CO[C@@H]1CN(c2ccccc2)S(=O)(=O)[C@@]12CCN(S(C)(=O)=O)C2 | 2.21 |
| Cc1c(OCC(=O)NCc2ccccc2Cl)c(=O)ccn1C | -40.5 |
| CCOC(=O)Cc1csc(NC(=O)c2cc(=O)c(OC)c[nH]2)n1 | -43.8 |
| COc1ccccc1C1SCC(=O)Nc2c1c(=O)[nH]n2C1CCOCC1 (stereo not given) | -5.43 |
| COc1cn(CC(=O)N2CCN(c3ccc(F)cc3)CC2)c(C)cc1=O | 2.29 |
| COCCCNC(=O)C1CN(C(=O)c2cnccn2)C1 | 0.722 |
| O=C(Nc1nc2c(s1)CN(S(=O)(=O)C1CC1)CC2)c1ccccn1 | -5.46 |
| CCC(C)N1CCc2c(C(=O)N3CCOCC3)n[nH]c2C1 (stereo not given) | 1.88 |
| COCCNC(=O)c1ccnn1-c1ccc2ccccn12 | 8.28 |
| COc1cccc(-c2cnc3n2CCC32CCN(S(C)(=O)=O)CC2)c1 | -2.2 |
| O=C(C1CC(F)(F)C1)N1CC[C@H]2OCC[C@@]2(COCC2CC2)C1 | -3.09 |
| Cc1ccccc1C(=O)N1C[C@@H]2C[C@@H](C)O[C@@H]2C1 | 0.995 |
| Cn1cc(CN2CCCn3cnc(COCc4ccco4)c3C2)cn1 | 7.61 |
| Cc1ccn(CC(=O)Nc2cc(-c3ccncc3)[nH]n2)n1 | -14.8 |
| Cc1nc(-c2ccccc2)sc1CNC(=O)c1ccc(=O)n(C)c1 | -6.09 |
| O=C(Nc1cccnc1N1CCSCC1)c1ccc2c(c1)CCO2 | -0.678 |
| COc1ccc(C(C)NCc2nnc(C)s2)cc1F (stereo not given) | -19.8 |
| COC(=O)C1CN(Cc2ccc(-c3ccncc3)cc2F)C[C@@H](C)O1 (stereo not given in full) | 1.63 |
| CC(C)(C)c1cnc(CN2CCC(CO)CC2)o1 | -5.6 |
| CN1CCN(C(=O)C2SCCc3sccc32)CC1 (stereo not given) | -12.6 |
| CN(CCOc1cccc(CNS(C)(=O)=O)c1)C1CCOCC1 | 2.37 |
| CC(C)NC(=O)CCNC(=O)c1cc(Br)cn1C(C)C | 4.33 |
| NC(=O)c1ccc(N2CCCCC2)c(NC(=O)c2ccc(Br)cc2)c1 | 11.1 |
| Fc1ccc(CN2CCOC(Cn3cncn3)C2)c2ncccc12 (stereo not given) | 0.219 |
| Cc1cc(C)n(C2CN(CC(=O)N(C)Cc3ccco3)C2)n1 | -4.42 |

| SMILES | cytotoxicity at 10 µM [%] |
| --- | --- |
| CNc1cc(N2CCCC2CNCc2cccc(C(N)=O)c2)ncn1 (stereo not given) | -7.72 |
| Cc1nc(C)n(C2CCCN(C(=O)Cc3ccc4c(c3)CCC4)C2)n1 (stereo not given) | -10.3 |
| CSc1ccc(NC(=O)Cc2cccc(O)c2)nc1 | -4.3 |
| CN(C(=O)c1ccco1)C1CCC(NC(=O)OC(C)(C)C)CC1 (stereo not given) | 8.12 |
| Clc1ccc(-c2cnc(CNC3CCc4ncnn4C3)o2)cc1 (stereo not given) | -4.36 |
| N#Cc1c(Cl)nsc1N1CCN(CC2CC2)CC1 | 28.5 |
| Cc1cnn(CCNCc2c(C)nn(Cc3ccccc3)c2C)c1 | -3.46 |
| CC(C)CN(CC(O)c1ccc(F)cc1)C(=O)c1cc[nH]n1 (stereo not given) | -5.71 |
| Cc1nc(C(C)C)sc1C(=O)NS(=O)(=O)c1ccc(C#N)cc1 | -6.94 |
| COc1cc(N2CC[C@@H]3OCCN(C)[C@H]3CC2)ncn1 | -96.6 |
| CC(C)n1nc(CN2CCCC2=O)c2c1CN(C(=O)c1ccco1)C2 | 5.35 |
| O=C(c1ccoc1)N1CCO[C@@H]2CNC[C@@H]21 | -99.9 |
| O=C(c1ccno1)N1CC[C@@H]2CN(C3CCOCC3)CCO[C@@H]2C1 | -102 |
| O=C(Cc1ccsc1)N1C[C@@H]2COC[C@]2(COc2cccnc2)C1 | -99.3 |
| COc1cccc(OC)c1-c1ccnc2cc(CC(=O)NC3CC3)nn12 | -2.67 |
| CCNc1nc(-c2cccnc2)c(-c2ccnc(N3CCOCC3)n2)s1 | -10.1 |
| CCc1cc(N2CCCC(CC)(C(=O)O)C2)nc(N2CCOCC2)n1 (stereo not given) | 0.701 |
| CCOc1cc(CNCc2nc(C)cc(=O)[nH]2)c(Cl)cc1OC(C)C | -7.83 |
| O=C1N(CCCc2ccccc2)CCCC1(O)CNCC1CCCCC1 (stereo not given) | -0.106 |
| CCc1ncc2c(n1)CN(C(=O)c1c(C)[nH]c(C(C)=O)c1C)C2 | -45.9 |
| COCCn1cnnc1Cn1ccnc1-c1ccsc1 | 8.61 |
| Cc1noc(C)c1-c1n[nH]c2c1CN(S(=O)(=O)c1ccsc1)CC2 | 5.6 |
| CCOc1ccc(CNCc2cccnc2N(C)C)cc1 | -6.5 |
| Cc1cc(C(=O)N2CCC(CCn3cccn3)CC2)c(C)o1 | -5.27 |
| CC(C)[C@@H]1CN(C(=O)C2(c3ccccc3)CCN(C)CC2)C[C@H]1N(C)C | -32 |
| Cc1cc(C)n(Cc2cc(C(=O)N3CCCC3c3ccccn3)n[nH]2)n1 (stereo not given) | 0.739 |
| Cc1ccc(C2(CN3CCN(c4ncccn4)CC3)CCNCC2)nc1 | -10.1 |

| SMILES | cytotoxicity at 10 µM [%] |
| --- | --- |
| Cc1cc2nc(C(C)C)cc(NCCc3cccn3C)n2n1 | 0.407 |
| CCOCC(C)(C)NC(=O)Nc1cc(F)ccc1OC | -3.12 |
| Cc1ccsc1C(=O)NCc1ccnc(OCC(F)(F)F)c1 | -6.19 |
| CC(NC(=O)NCCOc1ccc(Cl)cc1)c1nncn1C (stereo not given) | -8.47 |
| CC(O)CNC(=O)NCc1ccc(N2CCNC(=O)C2)cc1 (stereo not given) | -7.23 |
| CCC(CNC(=O)Nc1cnn(CC)c1)N1CCCC1 (stereo not given) | -1.47 |
| CN1CCOC(CNCCc2ccccn2)C1 (stereo not given) | -4.77 |
| Cc1nc(C)n(CC2CCCN2Cc2nc3ccccc3nc2C)n1 (stereo not given) | 6.21 |
| Cc1ccc(-c2nc(CN3CCC(C(=O)N(C)C)CC3)cs2)o1 | 1.32 |
| CC(=O)Nc1nc(CN2CCCC2Cn2cc(C)cn2)cs1 (stereo not given) | 3.22 |
| CC(C)C(=O)N1CCC2(CC1)NC(=O)c1ccccc12 | -0.787 |
| CC(C)CNC(=O)N1CCC2(CC1)OC(C(N)=O)Cn1ccnc12 (stereo not given) | -103 |
| CO[C@@H]1CCN(S(=O)(=O)c2cn(C)cn2)[C@H]1Cc1ccncc1 | 4.05 |
| CC(=O)N1[C@@H](C(=O)NCC2CC2)C[C@@H]2CN(Cc3nccs3)C[C@@H]21 | 1.7 |
| Cn1cccc1CN1CCC2(CC1)CCN(C(=O)c1cnccn1)CC2 | -147 |
| O=C([C@H]1CN(Cc2ccoc2)C[C@H]2OCC[C@@H]12)N1CCCCO1 | 7.86 |
| O=C1N(Cc2ccncc2)CCC12CCCN(c1ncc(F)cn1)C2 (stereo not given) | -7.38 |
| CC(C)C(=O)N1CCc2onc(C(=O)NCCN(C)C)c2C1 | 5.56 |
| CN(C)C(=O)COCc1nnc2n1CCN(Cc1ccsc1)C2 | 7.16 |
| CC1CCN(C(=O)[C@H]2CC[C@@H]3[C@@H](CCN3Cc3nccs3)O2)CC1 | 4.62 |
| Cc1ccc(N2CCC3(CN(CCO)CCC3(F)F)C2)nn1 (stereo not given) | 7.28 |
| CC1N(c2cnn(C)c2)C(=O)COC12CCN(c1ccccn1)CC2 (stereo not given) | -5.31 |
| COCCN1C[C@@H]2[C@@H](OC)CCN(C(=O)Cc3ccsc3)[C@@H]2C1 | 7.68 |
| CN(Cc1cccs1)C1CCC[C@@H]2CN(C(N)=O)C[C@H]12 (stereo not given in full) | 18.6 |
| O=C(Cc1cccc(F)c1)N1CCN2C[C@H](Oc3cncnc3)C[C@H]2C1 | 6.1 |
| O=C(CC1[C@H]2CN(C(=O)Cc3ccccn3)C[C@@H]12)Nc1cccnc1 (stereo not given in full) | 10.1 |
